Assay [1] can be described thus: Ratio of ED50 value administered subcutaneously to that of perorally. The assay is classed as functional. In short, it runs like this:
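Mouse tail pressure test ED50 values obtained after sc and po dosing by Litchfield–Wilcoxon at peak activity. The sc ED50 divided by the po ED50 is expressed as a percentage.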

The subject of assay [2] is Mus musculus. As to the kind of experiment: (§1) In vivo antinociceptive activity expressed as ED50 administered perorally for tail pressure test. As to conditions: po.
Assay [3] concerns Mus musculus. Description: In vivo antinociceptive activity expressed as ED50 administered perorally for tail pressure test in mice. As to conditions: po.
Assay [4] deals with Mus musculus. Described as §1. As to conditions: po. This is another data set of the same source.

This passage reports Ratio and ED50 results from ChEMBL document CHEMBL1135567, “Synthesis and structure-activity relationships of an orally available and long-acting analgesic peptide, N(alpha)-amidino-Tyr-D-Arg-Phe-MebetaAla-OH (ADAMB)” (J Med Chem, 2002).

What is called ED50 is the dose that gives a 50% effect, or the effect in half of the subjects.

On to `CN1CC[C@]23c4c5ccc(O)c4O[C@H]2[C@@H](O)C=C[C@H]3[C@H]1C5` [MORPHINE], for which the Ratio in assay [1] is 15. In addition, the figures for the ED50 with Mus musculus [2], with Mus musculus [3] and in the assay on Mus musculus [4] were 15 mg/kg, 3.3 mg/kg and 1.7 mg/kg, respectively.
